NR3A LBD binder: NR3A (human) ligand-binding domain modulation | NR3A LBD differential scanning fluorimetry, Tm shift; 0% = protein alone, 100% = glycine-bound protein | AID 1259313 | actives 2.5% (n = 340,000) | Tm shift relative to glycine control, % at 25 µM;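 active = melting temperature shift of at least 10% of the positive control shift, at one fixed dose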
aDG glyco act: alpha-DG glycosylation activation; Pro5-aDG cells, alpha-DG glycosylation AlphaScreen (IIH6); 0% Pro5, 100% B10-LARGE cell signal; activation, % at 10 µM; actives 0.22% (n = 360,000); AID 624168;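 active = activation of at least 8% versus controls, or a plate z-score of at least 8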;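 also: Pro5 are CHO cells carrying HIG-tagged alpha-DG that lacks glycosylation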
MPTP inh: inhibitors of mitochondrial permeability transition pore | AID 602449 | isolated mouse mitochondria, Ca2+ swelling absorbance, 30 min | actives 1.4% (n = 360,000) | inhibition, % at 10 µM;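 active = inhibition of 50% or more, scaled per plate between neutral and stimulator controls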;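 also: 0% = DMSO wells given calcium and 100% = 1 mM EGTA wells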
proCasp3 act: activates human procaspase-3. P42574. recombinant procaspase-3 D3A, Ac-DEVD-pNA absorbance 405 nm. activation, % at 8.5 µM. actives 0.11% (n = 330,000);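 active = activation above the mean of all tested compounds plus 3 SD, cut at about 21% in these data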;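 also: 0% = DMSO alone and 100% = DMSO wells spiked with extra 5 µM PC-3 D3A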
Target sequence (P42574 whole entry D9A/D28A/D175A): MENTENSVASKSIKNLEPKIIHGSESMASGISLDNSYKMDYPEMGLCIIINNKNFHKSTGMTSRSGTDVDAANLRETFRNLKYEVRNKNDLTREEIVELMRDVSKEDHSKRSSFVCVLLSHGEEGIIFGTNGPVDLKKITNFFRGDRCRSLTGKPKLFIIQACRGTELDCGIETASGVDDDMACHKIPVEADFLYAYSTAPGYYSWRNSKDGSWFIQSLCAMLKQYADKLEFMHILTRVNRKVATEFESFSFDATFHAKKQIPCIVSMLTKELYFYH
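Assay system: Procaspase-3 D3A mutant, all three cleavage aspartates alanine. Buffer or medium: Zinc-free HEPES saline buffer with Triton X-100. Times: 1 h compound preincubation, 2 h substrate hydrolysis at 25 °C. Measured by: 405 nm absorbance of p-nitroaniline, reads at 0 and 120 min. Read-out basis: percent activation relative to control range. Replicates: singlicate.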
proCasp7 act: counter-screen: procaspase-7 (human) activation | P55210 | AID 463210 | actives 0.093% (n = 330,000) | recombinant procaspase-7, Ac-DEVD-pNA absorbance 405 nm; D23A/D198A/D206A triple mutant, cannot self-cleave; scale: DMSO 0, 5 µM enzyme 100 | activation, % at 8.5 µM;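 active = percent activation above the screen-wide mean plus 3 SD, cut at about 25% in these data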
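Material: Procaspase-7 triple mutant (PC-7 D3A) | Quantity: 2 µM procaspase-7 mutant as dispensed | Reagent: DEVD-pNA substrate | Times: 1 h preincubation, 2 h reaction | Technique: 405 nm absorbance of p-nitroaniline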
* marks the source's active call; other numbers are inactive results; x = not tested or not shown. The list is not random: actives were taken first. Their share in the collection is about 3.7%.

SMILES	NR3A LBD binder	aDG glyco act	MPTP inh	proCasp3 act	proCasp7 act
CCCCNc1c(CCc2ccccc2)nc2nc(C)cc(C)n12	x	0	-2	x	x
O=C(O)c1ccc(N/N=C/c2ccc(-c3cccc(Cl)c3)o2)cc1	-7	0	5	-18	-51
COCCNC(=O)C1(C)CCN(C(=O)COc2ccc(Cl)cc2Cl)C1 (configuration not stated)	x	0	-2	x	x
CN(CC(=O)Nn1cnnc1)S(=O)(=O)c1ccccc1	0	0	-2	11	0
Cn1c(=NC(=O)CS(=O)(=O)c2ccccc2)sc2cc([N+](=O)[O-])ccc21	-1	-1	0	4	-1
O=[N+]([O-])c1ccc(-c2nc(Nc3ccc(O)cc3)c3ccccc3n2)cc1	23*	0	4	x	x
O=[N+]([O-])c1ccc(Cl)c(CN2CCN(c3ncc(Cc4ccccc4)cn3)CC2)c1	x	0	3	x	x
CCOc1ccccc1NC(=O)c1ccc2[nH]c(C)c(C)c2c1	-10	0	-1	-5	4
Cc1ccccc1P(=O)(c1ccccc1)c1ccccc1C	x	0	-1	x	x
CC(C)N1CCN(Cc2ccc(-c3ccccc3Cl)o2)CC1CCO (configuration not stated)	1	0	1	-3	0
CC(C)NC(=O)c1cc(C2CCCCN2C(=O)OCCF)on1 (configuration not stated)	x	0	0	x	x
O=C(Nc1ccc(F)c(Cl)c1)c1nsc(Cl)c1Cl	15*	0	15	-1	-3
Nc1cc2c(cc1Br)-c1ccccc1C2=NO	31*	2	3	x	x
COc1ccc(/C=C/C(=O)c2oc3ccc(F)cc3c2C)cc1	13*	0	4	-6	-2
O=C(COC(=O)C12CC3CC(CC(Br)(C3)C1)C2)Nc1cccc(S(=O)(=O)N2CCOCC2)c1	-1	0	2	0	-3
CC(C)OP(=O)(OC(C)C)C(Nc1ccccc1)c1ccc2c(c1)OCO2 (configuration not stated)	12*	0	2	1	1
CC(=O)c1ccc(NS(=O)(=O)c2ccc(N/C=C/C(=O)c3ccc(F)cc3)cc2)cc1	16*	0	16	3	9
Cc1nn(C)c(C)c1/C=C(\C#N)S(=O)(=O)c1ccc(F)cc1	x	0	0	x	x
CC1CCN(C(=O)COC(=O)c2cccc(S(=O)(=O)N3CCOCC3)c2)CC1	x	0	-2	x	x
COc1ccc(NC(=O)c2cccc(Oc3ccccc3)c2)cn1	-2	0	0	8	-2
Cc1cccc(NC2=C(NC(=O)c3ccccc3)C(=O)c3ccccc3C2=O)c1	19*	3	5	-1	-8
COc1ccc(-c2nc(N/N=C(\C)c3ccc(O)cc3)c3ccccc3n2)cc1	13*	0	9	-2	3
CCOc1ccc(OCC)c(NC(=O)c2nnn(CC(=O)Nc3cc(C)cc(C)c3)c2N)c1	16*	5	0	3	-1
CC(C)N1CCc2c(sc(NC(=O)c3nc4ccccc4s3)c2C(N)=O)C1	-4	1	-1	3	-8
Cc1sc(NC(=O)c2cc(-c3ccccc3)nc3ccccc23)c(C(N)=O)c1C	17*	0	-7	-8	0
SMILES	NR3A LBD binder	aDG glyco act	MPTP inh	proCasp3 act	proCasp7 act
O=C(COC(=O)c1ccc(NS(=O)(=O)c2cccs2)cc1O)Nc1nc2ccccc2s1	19*	0	11	6	4
COc1ccccc1C(=O)N/N=C/c1c[nH]c2ccccc12	14*	0	0	10	9
CCCc1c(C(=O)N/N=C/c2cccs2)nnn1-c1nonc1N	17*	0	-3	5	2
CCCC1S/C(=N/N=C/c2ccc(OC)cc2)N(Cc2ccccc2)C1=O (configuration not stated)	10*	-1	8	4	-7
COc1ccc(S(=O)(=O)Nc2nc3ccccc3nc2Nc2ccc3c(c2)OCO3)cc1	x	x	x	0	0
CCN(CC)C(=O)C1=C(C)N(CCC2=CCCCC2)C(=O)C(CC(=O)NCCCCc2ccccc2)C1 (configuration not stated)	x	1	-2	x	x
CCOC(=O)C1(C)CCCN(C(=O)COc2ccccc2)C1 (configuration not stated)	x	1	-1	x	x

Screening results from PubChem BioAssay.
